# Tests used:
# Rattus norvegicus [1] = test: Antihypertensive activity in left kidney ligation and contralateral nephrectomy-induced hypertensive Sprague-Dawley rat model assessed as change in systolic blood pressure at 75 mg/kg, po administered via stomach tube; format: functional, Artery
# Summary of the method: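 Conscious female rats made hypertensive by figure-8 ligature of left kidney, contralateral nephrectomy 1 week later. Dosed orally by stomach tube. Systolic pressure measured at the tail with occluding and sensing cuffs and a pressure transducer, before dosing and 1.5 and 4 h after. Values are group means of 4 or 8 rats.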
# Rattus norvegicus [2] = test: Antihypertensive activity in pithed rat assessed as change in sympathetic outflow activation-induced systemic pressor response at 20 mg/kg, iv at 2.5 Hz frequency; format: functional
# Summary of the method: (§1)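 Pithed-rat preparation under ether anesthesia with artificial respiration, pretreated with atropine 1 mg/kg and d-tubocurarine chloride 1 mg/kg. Sympathetic outflow activated electrically at 2.5, 5 or 10 Hz. Carotid pressure responses taken before and after one or more test doses given via jugular vein. Reported as percent change in pressor response.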
# Rattus norvegicus [3] = test: Antihypertensive activity in pithed rat assessed as change in sympathetic outflow activation-induced systemic pressor response at 10 mg/kg, iv at 2.5 Hz frequency; format: functional; summary of the method: as §1
# Rattus norvegicus [4] = test: Antihypertensive activity in pithed rat assessed as change in sympathetic outflow activation-induced systemic pressor response at 20 mg/kg, iv at 5 Hz frequency; format: functional; summary of the method: as §1
# Rattus norvegicus [5] = test: Antihypertensive activity in pithed rat assessed as change in sympathetic outflow activation-induced systemic pressor response at 10 mg/kg, iv at 5 Hz frequency; format: functional; summary of the method: as §1
# Rattus norvegicus [6] = test: Antihypertensive activity in pithed rat assessed as change in sympathetic outflow activation-induced systemic pressor response at 20 mg/kg, iv at 10 Hz frequency; format: functional; summary of the method: as §1
# Rattus norvegicus [7] = test: Antihypertensive activity in pithed rat assessed as change in sympathetic outflow activation-induced systemic pressor response at 10 mg/kg, iv at 10 Hz frequency; format: functional; summary of the method: as §1
# Rattus norvegicus [8] = test: Antihypertensive activity in pithed rat assessed as change in phenylephrine-induced systemic pressor response at 20 mg/kg, iv in presence of 2 mg/kg phenylephrine; format: functional
# Summary of the method: (§2)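 Ether-anesthetized, artificially respired rats pretreated with atropine 1 mg/kg and d-tubocurarine chloride 1 mg/kg. Carotid arterial pressure recorded; drugs given into the jugular vein. Pressor responses to iv phenylephrine measured before and after one or more iv doses of test compound. Reported as percent change in response.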
# Rattus norvegicus [9] = test: Antihypertensive activity in pithed rat assessed as change in phenylephrine-induced systemic pressor response at 10 mg/kg, iv in presence of 2 mg/kg phenylephrine; format: functional; summary of the method: as §2
# Rattus norvegicus [10] = test: Antihypertensive activity in pithed rat assessed as change in phenylephrine-induced systemic pressor response at 20 mg/kg, iv in presence of 4 mg/kg phenylephrine; format: functional; summary of the method: as §2
# Rattus norvegicus [11] = test: Antihypertensive activity in pithed rat assessed as change in phenylephrine-induced systemic pressor response at 10 mg/kg, iv in presence of 4 mg/kg phenylephrine; format: functional; summary of the method: as §2
# Rattus norvegicus [12] = test: Antihypertensive activity in pithed rat assessed as change in sympathetic outflow activation-induced systemic pressor response at 30 mg/kg, iv at 2.5 Hz frequency; format: functional; summary of the method: as §1
# Rattus norvegicus [13] = test: Antihypertensive activity in pithed rat assessed as change in sympathetic outflow activation-induced systemic pressor response at 30 mg/kg, iv at 5 Hz frequency; format: functional; summary of the method: as §1
# Rattus norvegicus [14] = test: Antihypertensive activity in pithed rat assessed as change in sympathetic outflow activation-induced systemic pressor response at 30 mg/kg, iv at 10 Hz frequency; format: functional; summary of the method: as §1
# Rattus norvegicus [15] = test: Antihypertensive activity in pithed rat assessed as change in phenylephrine-induced systemic pressor response at 30 mg/kg, iv in presence of 2 mg/kg phenylephrine; format: functional; summary of the method: as §2
# Rattus norvegicus [16] = test: Antihypertensive activity in pithed rat assessed as change in phenylephrine-induced systemic pressor response at 30 mg/kg, iv in presence of 4 mg/kg phenylephrine; format: functional; summary of the method: as §2
# Rattus norvegicus [17] = test: Antihypertensive activity in pithed rat assessed as change in sympathetic outflow activation-induced systemic pressor response at 5 mg/kg, iv at 2.5 Hz frequency; format: functional; summary of the method: as §1
# Rattus norvegicus [18] = test: Antihypertensive activity in pithed rat assessed as change in sympathetic outflow activation-induced systemic pressor response at 15 mg/kg, iv at 2.5 Hz frequency; format: functional; summary of the method: as §1
# Rattus norvegicus [19] = test: Antihypertensive activity in pithed rat assessed as change in sympathetic outflow activation-induced systemic pressor response at 5 mg/kg, iv at 5 Hz frequency; format: functional; summary of the method: as §1
# Rattus norvegicus [20] = test: Antihypertensive activity in pithed rat assessed as change in sympathetic outflow activation-induced systemic pressor response at 15 mg/kg, iv at 5 Hz frequency; format: functional; summary of the method: as §1
# Rattus norvegicus [21] = test: Antihypertensive activity in pithed rat assessed as change in sympathetic outflow activation-induced systemic pressor response at 5 mg/kg, iv at 10 Hz frequency; format: functional; summary of the method: as §1
# Rattus norvegicus [22] = test: Antihypertensive activity in pithed rat assessed as change in sympathetic outflow activation-induced systemic pressor response at 15 mg/kg, iv at 10 Hz frequency; format: functional; summary of the method: as §1
# Rattus norvegicus [23] = test: Antihypertensive activity in pithed rat assessed as change in phenylephrine-induced systemic pressor response at 5 mg/kg, iv in presence of 2 mg/kg phenylephrine; format: functional; summary of the method: as §2
# Rattus norvegicus [24] = test: Antihypertensive activity in pithed rat assessed as change in phenylephrine-induced systemic pressor response at 15 mg/kg, iv in presence of 2 mg/kg phenylephrine; format: functional; summary of the method: as §2
# Rattus norvegicus [25] = test: Antihypertensive activity in pithed rat assessed as change in phenylephrine-induced systemic pressor response at 5 mg/kg, iv in presence of 4 mg/kg phenylephrine; format: functional; summary of the method: as §2
# Rattus norvegicus [26] = test: Antihypertensive activity in pithed rat assessed as change in phenylephrine-induced systemic pressor response at 15 mg/kg, iv in presence of 4 mg/kg phenylephrine; format: functional; summary of the method: as §2
# Rattus norvegicus [27] = test: Antihypertensive activity in pithed rat assessed as change in sympathetic outflow activation-induced systemic pressor response at 40 mg/kg, iv at 2.5 Hz frequency; format: functional; summary of the method: as §1
# Rattus norvegicus [28] = test: Antihypertensive activity in pithed rat assessed as change in sympathetic outflow activation-induced systemic pressor response at 40 mg/kg, iv at 5 Hz frequency; format: functional; summary of the method: as §1
# Rattus norvegicus [29] = test: Antihypertensive activity in pithed rat assessed as change in sympathetic outflow activation-induced systemic pressor response at 40 mg/kg, iv at 10 Hz frequency; format: functional; summary of the method: as §1
# Rattus norvegicus [30] = test: Antihypertensive activity in pithed rat assessed as change in phenylephrine-induced systemic pressor response at 40 mg/kg, iv in presence of 2 mg/kg phenylephrine; format: functional; summary of the method: as §2
# Rattus norvegicus [31] = test: Antihypertensive activity in pithed rat assessed as change in phenylephrine-induced systemic pressor response at 40 mg/kg, iv in presence of 4 mg/kg phenylephrine; format: functional; summary of the method: as §2
# Rattus norvegicus [32] = test: Antihypertensive activity in pithed rat assessed as change in sympathetic outflow activation-induced systemic pressor response at 1 mg/kg, iv at 2.5 Hz frequency; format: functional; summary of the method: as §1
# Rattus norvegicus [33] = test: Antihypertensive activity in pithed rat assessed as change in sympathetic outflow activation-induced systemic pressor response at 1 mg/kg, iv at 5 Hz frequency; format: functional; summary of the method: as §1
# Rattus norvegicus [34] = test: Antihypertensive activity in pithed rat assessed as change in sympathetic outflow activation-induced systemic pressor response at 1 mg/kg, iv at 10 Hz frequency; format: functional; summary of the method: as §1
# Rattus norvegicus [35] = test: Antihypertensive activity in pithed rat assessed as change in phenylephrine-induced systemic pressor response at 1 mg/kg, iv in presence of 4 mg/kg phenylephrine; format: functional; summary of the method: as §2
# Rattus norvegicus [36] = test: Antihypertensive activity in pithed rat assessed as change in phenylephrine-induced systemic pressor response at 1 mg/kg, iv in presence of 2 mg/kg phenylephrine; format: functional; summary of the method: as §2
compound,measurement,setting,value
N=C(N)N1CCNc2ccc(Cl)cc2C1.O=[N+]([O-])O,Activity,Rattus norvegicus [1],-34 mmHg
CN1CCN(C(=N)N)Cc2ccccc21.O=[N+]([O-])O,Activity,Rattus norvegicus [1],-60 mmHg
same,Activity,Rattus norvegicus [2],-83%
same,Activity,Rattus norvegicus [3],-73%
same,Activity,Rattus norvegicus [4],-83%
same,Activity,Rattus norvegicus [5],-67%
same,Activity,Rattus norvegicus [6],-82%
same,Activity,Rattus norvegicus [7],-57%
same,Activity,Rattus norvegicus [8],-26%
same,Activity,Rattus norvegicus [9],-14%
same,Activity,Rattus norvegicus [10],-20%
same,Activity,Rattus norvegicus [11],-5%
N=C(N)N1CCN2CCc3cccc(c32)C1.O=[N+]([O-])O,Activity,Rattus norvegicus [1],-12 mmHg
N=C(N)N1CCn2c3c(c4cccc(c42)C1)CCCC3.O=[N+]([O-])O,Activity,Rattus norvegicus [1],-8 mmHg
C[N+]1(C)CCNc2ccccc2C1.[I-],Activity,Rattus norvegicus [1],-46 mmHg
same,Activity,Rattus norvegicus [3],10%
same,Activity,Rattus norvegicus [12],-38%
same,Activity,Rattus norvegicus [5],9%
same,Activity,Rattus norvegicus [13],-34%
same,Activity,Rattus norvegicus [7],1%
same,Activity,Rattus norvegicus [14],-35%
same,Activity,Rattus norvegicus [9],23%
same,Activity,Rattus norvegicus [15],44%
same,Activity,Rattus norvegicus [11],39%
same,Activity,Rattus norvegicus [16],74%
CN1CC[N+](C)(C)Cc2ccccc21.[I-],Activity,Rattus norvegicus [1],-51 mmHg
CC1CNc2ccccc2C[N+]1(C)C.[I-] (centres undefined),Activity,Rattus norvegicus [1],-4 mmHg
CCN1CC[N+](C)(CC)Cc2ccccc21.[I-] (centres undefined),Activity,Rattus norvegicus [1],-21 mmHg
C[N+]1(C)CCNc2ccc(Cl)cc2C1.[I-],Activity,Rattus norvegicus [1],-4 mmHg
COc1cc2c(cc1OC)NCC[N+](C)(C)C2.[I-],Activity,Rattus norvegicus [1],2 mmHg
C[N+]1(C)CCN2CCc3cccc(c32)C1.[I-],Activity,Rattus norvegicus [1],-48 mmHg
same,Activity,Rattus norvegicus [17],-42%
same,Activity,Rattus norvegicus [18],-93%
same,Activity,Rattus norvegicus [19],-40%
same,Activity,Rattus norvegicus [20],-87%
same,Activity,Rattus norvegicus [21],-47%
same,Activity,Rattus norvegicus [22],-91%
same,Activity,Rattus norvegicus [23],68%
same,Activity,Rattus norvegicus [24],87%
same,Activity,Rattus norvegicus [25],18%
same,Activity,Rattus norvegicus [26],12%
C[N+]1(C)CCn2c3c(c4cccc(c42)C1)CCCC3.[I-],Activity,Rattus norvegicus [1],3 mmHg
N/C(CN1CCNc2ccccc2C1)=N\O,Activity,Rattus norvegicus [1],-12 mmHg
N=C(N)N1CCNc2ccccc2C1.O=[N+]([O-])O,Activity,Rattus norvegicus [1],-55 mmHg
same,Activity,Rattus norvegicus [2],-39%
same,Activity,Rattus norvegicus [27],-82%
same,Activity,Rattus norvegicus [4],-50%
same,Activity,Rattus norvegicus [28],-100%
same,Activity,Rattus norvegicus [6],-58%
same,Activity,Rattus norvegicus [29],-86%
same,Activity,Rattus norvegicus [8],8%
same,Activity,Rattus norvegicus [30],3%
same,Activity,Rattus norvegicus [10],5%
same,Activity,Rattus norvegicus [31],10%
N=C(N)NCCN1CCCCCCC1 [GUANETHIDINE],Activity,Rattus norvegicus [17],-100%
same,Activity,Rattus norvegicus [32],-85%
same,Activity,Rattus norvegicus [19],-100%
same,Activity,Rattus norvegicus [33],-72%
same,Activity,Rattus norvegicus [21],-94%
same,Activity,Rattus norvegicus [34],-65%
same,Activity,Rattus norvegicus [23],160%
same,Activity,Rattus norvegicus [35],57%
same,Activity,Rattus norvegicus [36],64%
same,Activity,Rattus norvegicus [25],105%

# From ChEMBL document CHEMBL3244258, “Derivatives of tetrahydro-1,4-benzodiazepines as potential antihypertensive agents” (1977)
